Source: PubChem (several laboratories)
Only some compounds are listed: those with a hit (about 2.9% of all), similar ones and a draw of the others.
Rev-erbA mod: modulators of Rev-erb alpha DNA binding, primary screen, biochemical, FITC-DNA, fluorescence polarization, uHTS. activity, % at 10 µM. hit rate 0.79% among 370,000. Nuclear receptor subfamily 1 group D member 1 (Homo sapiens), P20393. AID 1259318, 2017. Rev-erbα–FITC-DNA binding, 90 min;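 active = activity above about 14%, limit read from the data; passing the limit was not always enough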;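 also: 0% = DMSO wells with 35 nM protein and 100% = DMSO wells with 750 nM protein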
Target sequence (P20393 whole entry, looked up): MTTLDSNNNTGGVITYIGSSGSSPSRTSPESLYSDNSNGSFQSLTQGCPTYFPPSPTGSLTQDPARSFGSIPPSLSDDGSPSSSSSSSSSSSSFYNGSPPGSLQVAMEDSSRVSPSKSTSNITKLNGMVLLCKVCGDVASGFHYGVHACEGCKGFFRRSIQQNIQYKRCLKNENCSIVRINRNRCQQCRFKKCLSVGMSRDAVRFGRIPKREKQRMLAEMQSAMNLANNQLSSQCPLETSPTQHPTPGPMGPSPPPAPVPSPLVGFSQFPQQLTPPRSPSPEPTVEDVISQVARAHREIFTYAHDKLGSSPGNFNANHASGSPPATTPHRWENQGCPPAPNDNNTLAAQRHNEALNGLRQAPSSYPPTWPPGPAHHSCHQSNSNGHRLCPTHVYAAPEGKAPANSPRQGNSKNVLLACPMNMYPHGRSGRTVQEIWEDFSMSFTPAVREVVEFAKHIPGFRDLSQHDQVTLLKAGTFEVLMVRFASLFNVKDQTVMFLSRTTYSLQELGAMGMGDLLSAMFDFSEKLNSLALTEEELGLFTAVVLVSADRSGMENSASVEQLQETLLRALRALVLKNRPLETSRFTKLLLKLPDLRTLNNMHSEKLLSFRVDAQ
beta cell repl: inducers of MIN6 beta-cell proliferation, primary screen, ATP luminescence, uHTS; MIN6 cells proliferation, ATPlite luminescence, 48 h; cells starved in 0.2% serum; 100% = growth in 10% serum; proliferation, % at 10 µM; hit rate 0.29% among 330,000; AID 2380, 2010;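 active = compounds whose signal lies at least 3.5 SD above the mean of all wells on their plate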;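 also: 0% = DMSO-treated cells in low-serum medium and 100% = 10% serum control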
PG9 binder: binders of HIV-1 gp120 antibody PG9, primary screen, biochemical, TR-FRET | hit rate 0.43% among 360,000 | AID 624416, 2012 | inhibition, % at 6.7 µM | TR-FRET gp120-PG9 antibody binding | HIV-1 gp120 / PG9 antibody interaction; in the data active = inhibition above about 8.5%
H9c2 TAG inh: inhibitors of triacylglycerol accumulation, primary screen, cell-based, uHTS, fluorescence, H9c2; H9c2 cells, Nile Red lipid (TAG) fluorescence; cells loaded with 200 µM oleic acid; inhibition, % at 12.5 µM; hit rate 0.66% among 230,000;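 active = pattern-corrected inhibition of lipid staining of at least 50% with the nuclear-stain viability signal not falling by more than 50%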;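 also: 0% = DMSO wells and 100% = triacsin C control wells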
hiPSC survival: enhancers of single-cell hiPSC survival, primary screen, ATPlite luminescence. hit rate 0.044% among 360,000. 100% = ROCK inhibitor wells, 0% = DMSO. AID 602274, 2012. survival enhancement, % at 20 µM; in the data active = survival enhancement above about 18%;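 also: cells exposed to compounds for 16 hours before the ATP read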
T cruzi inh: inhibitors of intracellular T. cruzi growth, primary screen, luminescence, NIH3T3 host cells | T. cruzi beta-gal in NIH3T3, 90 h | hit rate 1.4% among 300,000 | inhibition, % (no concentration beside the values);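 active = mean inhibition across valid replicates above about 55%, limit read from the data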;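 also: signal also drops with host cell toxicity which is not excluded here; 0% = plate median of DMSO wells and 100% = zero luminescence signal; higher percent means less beta-gal luminescence so fewer parasites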
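Read-out: Parasite load inhibition, % | Test system: Mouse NIH/3T3 fibroblasts infected with β-gal-expressing T. cruzi Tulahuen C4 | Amount: 5,000 cells/well | Medium: DMEM, 2% fetal bovine serum | Signal: GalScreen β-gal luminescence, detergent lysis, 60 min | Timing: 3 h attach, ≥90 h co-culture | Also added: Tulahuen C4 trypomastigotes, 5000/well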
PG9 binder conf: binders of anti-gp120 antibody PG9, confirmation, biochemical, TR-FRET; AID 651571, 2012; shares compounds with PG9 binder; hit rate 90% among 1,500; TR-FRET PG9 antibody binding; inhibition, % at 6.7 µM; in the data active = inhibition above about 9%
PGV04 counter: binders of control antibody PGV04, counter-screen for PG9 antibody binder project, biochemical, TR-FRET, distinct HIV envelope site | inhibition, % at 6.7 µM | hit rate 95% among 1,500 | TR-FRET PGV04 antibody-gp120 binding | shares compounds with PG9 binder; in the data active = inhibition above about 9.5%
The depositor's hits bear a star.

How did Cc1cc(C)nc(NS(=O)(=O)c2ccc(NC(=O)c3cccs3)cc2)n1 do in these assays?
Rev-erbA mod: 1; beta cell repl: -2; PG9 binder: 1; H9c2 TAG inh: 11; hiPSC survival: 2; T cruzi inh: -2

How did Cc1cccc(CCNS(=O)(=O)c2ccc3c(c2)oc(=O)n3C)c1 do in these assays?
Rev-erbA mod: 7; beta cell repl: -2; PG9 binder: 18*; hiPSC survival: 0; T cruzi inh: 11; PG9 binder conf: 5; PGV04 counter: 7

How did COc1cccc(C(=O)Nc2sc(C(C)C)cc2C(N)=O)c1OC do in these assays?
Rev-erbA mod: -1; beta cell repl: -1; PG9 binder: -2; H9c2 TAG inh: 0; hiPSC survival: 0; T cruzi inh: 10

Results for CCOC(=O)c1cc2c(nc1NC(=S)Nc1ccccc1)CC(C)(C)OC2 ?
Rev-erbA mod: -2; beta cell repl: 1; PG9 binder: -5; H9c2 TAG inh: -15; hiPSC survival: 3; T cruzi inh: -6

Results for COc1ccc2oc(=O)c(C(=O)NCc3ccc(C)cc3)cc2c1 ?
Rev-erbA mod: 4; beta cell repl: 0; PG9 binder: 8.8*; H9c2 TAG inh: -6; hiPSC survival: 1; T cruzi inh: -14; PG9 binder conf: 16*; PGV04 counter: 24*

Results for CCc1cc2cc(C(=O)N3CCN(c4ccccc4)CC3)sc2s1 ?
Rev-erbA mod: 6; beta cell repl: -3; PG9 binder: 20*; hiPSC survival: -2; T cruzi inh: 2; PG9 binder conf: 36*; PGV04 counter: 40*

Results for O=C(O)c1cc(-c2cccs2)nc2ccc(Br)cc12 ?
Rev-erbA mod: 6; beta cell repl: -1; PG9 binder: 40*; hiPSC survival: 0; T cruzi inh: -12; PG9 binder conf: 54*; PGV04 counter: 77*

What do the screens show for `CCOC(=O)c1cn(CC(=O)Nc2ccc(C)cc2)nn1`?
Rev-erbA mod: -5; beta cell repl: -4; PG9 binder: -3; hiPSC survival: 5; T cruzi inh: -22

What do the screens show for `COc1cc(C(=O)NCC(=O)NCCN2C(=O)S/C(=C\c3ccccc3Cl)C2=O)cc(OC)c1OC`?
Rev-erbA mod: -3; beta cell repl: -1; PG9 binder: 1; H9c2 TAG inh: -7; hiPSC survival: 0; T cruzi inh: 2

How did CCOc1ccccc1-c1n[nH]c(=S)o1 do in these assays?
Rev-erbA mod: -3; beta cell repl: -2; PG9 binder: 11*; hiPSC survival: -2; T cruzi inh: -8; PG9 binder conf: 14*; PGV04 counter: 19*

How did COc1ccc(OCC(O)CON2C(=O)c3ccccc3C2=O)cc1 (stereo unspecified) do in these assays?
Rev-erbA mod: 0; beta cell repl: 0; PG9 binder: -2; H9c2 TAG inh: -1; hiPSC survival: -1; T cruzi inh: -3

What do the screens show for `CN1C(=S)SC(/[N+]([O-])=C\c2ccccc2F)C1(C)C` (stereo unspecified)?
Rev-erbA mod: 2; beta cell repl: -2; PG9 binder: -1; H9c2 TAG inh: -8; hiPSC survival: -1; T cruzi inh: -8

What do the screens show for `Cc1oc(-c2ccccc2F)nc1CS(=O)CC(=O)NCc1ccccc1` (stereo unspecified)?
Rev-erbA mod: 6; beta cell repl: 0; PG9 binder: -3; hiPSC survival: 1; T cruzi inh: 8

Results for CCc1cc2c(SCC(=O)Nc3cc(C)on3)ncnc2s1 ?
Rev-erbA mod: 12; beta cell repl: -2; PG9 binder: 22*; H9c2 TAG inh: 8; hiPSC survival: 0; T cruzi inh: -7; PG9 binder conf: 32*; PGV04 counter: 48*
